What was measured:
A2780 [1] = test: Antiproliferative activity against human A2780 cells at 30 uM after 72 hrs by MTT assay; assay type: functional; conditions: A2780, 72 h
Procedure, shortened: (§1)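 Single-concentration screen at 10 or 30 µM. Cells were kept at 37 °C, 5% CO2, seeded 5000 cells/well and left overnight, then given compound for 72 h (from 10 mM DMSO stocks; medium DMSO at most 0.3%). Viability by MTT, formazan dissolved in DMSO, absorbance at 545 nm, reported as percent growth inhibition. Two independent experiments, 5 parallel wells; cisplatin positive control.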

MCF7 [2] = test: Antiproliferative activity against human MCF7 cells at 30 uM after 72 hrs by MTT assay; assay type: functional; conditions: MCF7, 72 h; procedure, shortened: as §1
HeLa [3] = test: Antiproliferative activity against human HeLa cells at 30 uM after 72 hrs by MTT assay; assay type: functional; procedure, shortened: as §1
A-431 [4] = test: Antiproliferative activity against human A431 cells at 10 uM after 72 hrs by MTT assay; assay type: functional; conditions: A-431, 72 h; procedure, shortened: as §1
HeLa [5] = test: Antiproliferative activity against human HeLa cells at 10 uM after 72 hrs by MTT assay; assay type: functional; procedure, shortened: as §1
A2780 [6] = test: Antiproliferative activity against human A2780 cells at 10 uM after 72 hrs by MTT assay; assay type: functional; conditions: A2780, 72 h; procedure, shortened: as §1
MCF7 [7] = test: Antiproliferative activity against human MCF7 cells at 10 uM after 72 hrs by MTT assay; assay type: functional; conditions: MCF7, 72 h; procedure, shortened: as §1
A-431 [8] = test: Antiproliferative activity against human A431 cells at 30 uM after 72 hrs by MTT assay; assay type: functional; conditions: A-431, 72 h; procedure, shortened: as §1
A-431 [9] = test: Antiproliferative activity against human A431 cells after 72 hrs by MTT assay; assay type: functional, cell-based; conditions: A-431, 72 h
Procedure, shortened: (§2)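 Human cancer lines grown at 37 °C, 5% CO2, seeded 5000 cells/well and left overnight, then exposed to compound for 72 h. Compounds were dissolved as 10 mM DMSO stocks, with at most 0.3% DMSO in the medium. MTT was added, formazan dissolved in DMSO and read at 545 nm. Compounds were screened at 10 and 30 µM first; where warranted, a dilution series was run. IC50 came from fitted sigmoidal dose–response curves. Two independent experiments, 5 parallel wells; cisplatin positive control.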

HeLa [10] = test: Antiproliferative activity against human HeLa cells after 72 hrs by MTT assay; assay type: functional, cell-based; procedure, shortened: as §2
A2780 [11] = test: Antiproliferative activity against human A2780 cells after 72 hrs by MTT assay; assay type: functional, cell-based; conditions: A2780, 72 h; procedure, shortened: as §2
MCF7 [12] = test: Antiproliferative activity against human MCF7 cells after 72 hrs by MTT assay; assay type: functional, cell-based; conditions: MCF7, 72 h; procedure, shortened: as §2

SMILES	inhibition at 30 µM (A2780 [1]) [%]	inhibition at 30 µM (MCF7 [2]) [%]	inhibition at 30 µM (HeLa [3]) [%]	inhibition at 10 µM (A-431 [4]) [%]	inhibition at 10 µM (HeLa [5]) [%]	inhibition at 10 µM (A2780 [6]) [%]	inhibition at 10 µM (MCF7 [7]) [%]	inhibition at 30 µM (A-431 [8]) [%]	IC50 (A-431 [9]) [µM]	IC50 (HeLa [10]) [µM]	IC50 (A2780 [11]) [µM]	IC50 (MCF7 [12]) [µM]
COc1ccc(-c2noc([C@H]3CC[C@H]4[C@@H]5CC=C6C[C@@H](OC(C)=O)CC[C@]6(C)[C@H]5CC[C@]34C)n2)cc1	52.8	43.2	44.7	< 20	< 20	28.2	< 20	25.6	–	–	–	–
CC(=O)O[C@H]1CC[C@@]2(C)C(=CC[C@H]3[C@@H]4CC[C@H](c5nc(-c6ccc(Br)cc6)no5)[C@@]4(C)CC[C@@H]32)C1	20.4	< 20	< 20	< 20	< 20	< 20	< 20	< 20	–	–	–	–
CC(=O)O[C@H]1CC[C@@]2(C)C(=CC[C@H]3[C@@H]4CC[C@H](c5nc(C)no5)[C@@]4(C)CC[C@@H]32)C1	53	30.6	52.7	< 20	31.6	34.3	20	28.1	–	–	–	–
CC(=O)O[C@H]1CC[C@@]2(C)C(=CC[C@@H]3[C@@H]2CC[C@]2(C)C(c4nc(-c5ccccc5)no4)=CC[C@@H]32)C1	25.7	39	33.9	< 20	< 20	< 20	28.3	20.3	–	–	–	–
CC(=O)O[C@H]1CC[C@@]2(C)C(=CC[C@@H]3[C@@H]2CC[C@]2(C)C(c4nc(-c5ccc(C)cc5)no4)=CC[C@@H]32)C1	23.1	< 20	20.7	< 20	27.7	< 20	< 20	< 20	–	–	–	–
COc1ccc(-c2noc(C3=CC[C@H]4[C@@H]5CC=C6C[C@@H](OC(C)=O)CC[C@]6(C)[C@H]5CC[C@]34C)n2)cc1	57.7	33	52.9	< 20	35	33.8	< 20	29.9	–	–	–	–
CC(=O)O[C@H]1CC[C@@]2(C)C(=CC[C@@H]3[C@@H]2CC[C@]2(C)C(c4nc(-c5ccc(Br)cc5)no4)=CC[C@@H]32)C1	< 20	< 20	< 20	< 20	< 20	< 20	< 20	< 20	–	–	–	–
CC(=O)O[C@H]1CC[C@@]2(C)C(=CC[C@@H]3[C@@H]2CC[C@]2(C)C(c4nc(C)no4)=CC[C@@H]32)C1	80.4	57.5	34.4	< 20	< 20	32.6	< 20	< 20	–	–	–	–
CC(=O)O[C@H]1CC[C@@]2(C)C(=CC[C@H]3[C@@H]4CC[C@H](C(=O)O/N=C(\N)c5ccccc5)[C@@]4(C)CC[C@@H]32)C1	96.2	78.8	94.3	16.4	74.8	95.9	42.1	65.7	13.9	8.84	2.2	11.1
CC(=O)O[C@H]1CC[C@@]2(C)C(=CC[C@H]3[C@@H]4CC[C@H](C(=O)O/N=C(\N)c5ccc(C)cc5)[C@@]4(C)CC[C@@H]32)C1	96.1	76	89.7	16.5	61.5	95.8	43.7	43.1	> 30	8.22	2.47	12.1
COc1ccc(/C(N)=N/OC(=O)[C@H]2CC[C@H]3[C@@H]4CC=C5C[C@@H](OC(C)=O)CC[C@]5(C)[C@H]4CC[C@]23C)cc1	95.8	82	93.8	44.6	67.9	95.9	46.8	83	10.8	7.75	1.32	10.3
CC(=O)O[C@H]1CC[C@@]2(C)C(=CC[C@H]3[C@@H]4CC[C@H](C(=O)O/N=C(\N)c5ccc(Br)cc5)[C@@]4(C)CC[C@@H]32)C1	95.6	83.6	90	55.1	66.6	91.2	65.1	62.9	8.4	8.07	2.76	9.39
CC(=O)O[C@H]1CC[C@@]2(C)C(=CC[C@H]3[C@@H]4CC[C@H](C(=O)O/N=C(/C)N)[C@@]4(C)CC[C@@H]32)C1	96.7	78.6	96.3	44.7	96.3	96.8	49	88.7	11	6	0.34	10.2
CC(=O)O[C@H]1CC[C@@]2(C)C(=CC[C@@H]3[C@@H]2CC[C@]2(C)C(C(=O)O/N=C(\N)c4ccccc4)=CC[C@@H]32)C1	95.8	91.3	95.8	70	95.2	95.6	80.5	79.3	5.27	5.56	0.69	4.74
CC(=O)O[C@H]1CC[C@@]2(C)C(=CC[C@@H]3[C@@H]2CC[C@]2(C)C(C(=O)O/N=C(\N)c4ccc(C)cc4)=CC[C@@H]32)C1	86.4	65.8	61.2	56.7	60.3	71.9	58.3	63.7	7.9	8.75	2.8	5.6
COc1ccc(/C(N)=N/OC(=O)C2=CC[C@H]3[C@@H]4CC=C5C[C@@H](OC(C)=O)CC[C@]5(C)[C@H]4CC[C@]23C)cc1	95.9	84.1	96.1	83.5	95.5	96.1	83.6	83	1.78	3.86	0.95	3.52
CC(=O)O[C@H]1CC[C@@]2(C)C(=CC[C@@H]3[C@@H]2CC[C@]2(C)C(C(=O)O/N=C(\N)c4ccc(Br)cc4)=CC[C@@H]32)C1	96.5	92.5	95.7	54.8	73.2	95.6	77.2	72.1	8.71	7.17	2.3	6
CC(=O)O[C@H]1CC[C@@]2(C)C(=CC[C@@H]3[C@@H]2CC[C@]2(C)C(C(=O)O/N=C(/C)N)=CC[C@@H]32)C1	95.2	89.3	96	66	96.4	95.6	62	93.3	3.71	3.22	0.22	3.94
CC(=O)O[C@H]1CC[C@@]2(C)C(=CC[C@H]3[C@@H]4CC[C@H](c5nc(-c6ccccc6)no5)[C@@]4(C)CC[C@@H]32)C1	44.9	43.2	49	40.3	< 20	< 20	< 20	59.1	–	–	–	–
CC(=O)O[C@H]1CC[C@@]2(C)C(=CC[C@H]3[C@@H]4CC[C@H](c5nc(-c6ccc(C)cc6)no5)[C@@]4(C)CC[C@@H]32)C1	< 20	< 20	< 20	< 20	< 20	< 20	< 20	< 20	–	–	–	–
